≈ marks a conversion by molar mass, not a printed value. Where only a bound is given, the exact number is not on record here.

The first assay has as its system Candida parapsilosis. As to the kind of experiment: Antimicrobial activity against Candida parapsilosis 22019 after 24 hrs by serial dilution method. The note with it: Lodderomyces parapsilosis, 22019, 24 h. The format is functional. Summed up: (§1)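 Broth serial dilution MIC in 96-well plates following NCCLS/CLSI methods. Compounds were dissolved in DMSO and serially diluted in growth medium, with incubation at 35 °C. […] C. parapsilosis 22019 served as the quality-control strain in each assay.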
For orientation: MIC means the least concentration at which growth counts as inhibited. Read a low MIC as a more susceptible organism. In turn, `Cc1ccc(-c2cc3c(s2)CCN([C@H](C)[C@](O)(Cn2cncn2)c2ccc(F)cc2F)C3)cc1` showed an MIC of 4 µg/mL (≈ 8.32 µM).

For `C[C@@H](N1CCc2sc(-c3ccc(C#N)cc3)cc2C1)[C@](O)(Cn1cncn1)c1ccc(F)cc1F`, the MIC was determined as 8 µg/mL (≈ 16.3 µM).

`Cc1cccc(-c2cc3c(s2)CCN([C@H](C)[C@](O)(Cn2cncn2)c2ccc(F)cc2F)C3)c1` displayed an MIC of 2 µg/mL (≈ 4.16 µM).

`C[C@@H](N1CCc2sc(-c3cccc(F)c3)cc2C1)[C@](O)(Cn1cncn1)c1ccc(F)cc1F` showed an MIC of 4 µg/mL (≈ 8.26 µM).

`C[C@@H](N1CCc2sc(-c3cccc(C#N)c3)cc2C1)[C@](O)(Cn1cncn1)c1ccc(F)cc1F` showed an MIC of 4 µg/mL (≈ 8.14 µM).

`C[C@@H](N1CCc2sc(-c3cccc(Cl)c3)cc2C1)[C@](O)(Cn1cncn1)c1ccc(F)cc1F` had an MIC of 4 µg/mL (≈ 7.98 µM).

The compound `C[C@@H](N1CCc2sc(-c3cccc(C(F)(F)F)c3)cc2C1)[C@](O)(Cn1cncn1)c1ccc(F)cc1F` yielded an MIC of 2 µg/mL (≈ 3.74 µM).

`C[C@@H](N1CCc2sc(-c3cncnc3)cc2C1)[C@](O)(Cn1cncn1)c1ccc(F)cc1F` gave a minimum inhibitory concentration (MIC) of 4 µg/mL (≈ 8.54 µM).

The subject of another assay is Candida albicans. The assay can be described thus: Antimicrobial activity against Candida albicans Y0109 after 24 hrs by serial dilution method. Particulars: Y0109, 24 h. The format is functional. Summed up: as §1
In turn, `Cc1ccc(-c2cc3c(s2)CCN([C@H](C)[C@](O)(Cn2cncn2)c2ccc(F)cc2F)C3)cc1` showed an MIC of 2 µg/mL (≈ 4.16 µM).

`C[C@@H](N1CCc2sc(-c3ccc(C#N)cc3)cc2C1)[C@](O)(Cn1cncn1)c1ccc(F)cc1F` had an MIC of 8 µg/mL (≈ 16.3 µM).

`Cc1cccc(-c2cc3c(s2)CCN([C@H](C)[C@](O)(Cn2cncn2)c2ccc(F)cc2F)C3)c1` yielded an MIC of 2 µg/mL (≈ 4.16 µM).

`C[C@@H](N1CCc2sc(-c3cccc(F)c3)cc2C1)[C@](O)(Cn1cncn1)c1ccc(F)cc1F` came in with an MIC of 2 µg/mL (≈ 4.13 µM).

As for `C[C@@H](N1CCc2sc(-c3cccc(C#N)c3)cc2C1)[C@](O)(Cn1cncn1)c1ccc(F)cc1F`, the MIC is 4 µg/mL (≈ 8.14 µM).

As to `C[C@@H](N1CCc2sc(-c3cccc(Cl)c3)cc2C1)[C@](O)(Cn1cncn1)c1ccc(F)cc1F`, the MIC came to 2 µg/mL (≈ 3.99 µM).

In turn, `C[C@@H](N1CCc2sc(-c3cccc(C(F)(F)F)c3)cc2C1)[C@](O)(Cn1cncn1)c1ccc(F)cc1F` had an MIC of 0.5 µg/mL (≈ 0.935 µM).

For `C[C@@H](N1CCc2sc(-c3cncnc3)cc2C1)[C@](O)(Cn1cncn1)c1ccc(F)cc1F`, the MIC was 4 µg/mL (≈ 8.54 µM).

The next assay has as its system Candida albicans. The assay can be described thus: Antimicrobial activity against Candida albicans SC5314 after 24 hrs by serial dilution method. It counts as functional. The note with it: SC5314, 24 h. Summed up:
as §1
In turn, `Cc1ccc(-c2cc3c(s2)CCN([C@H](C)[C@](O)(Cn2cncn2)c2ccc(F)cc2F)C3)cc1` registered an MIC of 1 µg/mL (≈ 2.08 µM).

`C[C@@H](N1CCc2sc(-c3ccc(C#N)cc3)cc2C1)[C@](O)(Cn1cncn1)c1ccc(F)cc1F` returned an MIC of 2 µg/mL (≈ 4.07 µM).

Compound `Cc1cccc(-c2cc3c(s2)CCN([C@H](C)[C@](O)(Cn2cncn2)c2ccc(F)cc2F)C3)c1` had an MIC of 1 µg/mL (≈ 2.08 µM).

`C[C@@H](N1CCc2sc(-c3cccc(F)c3)cc2C1)[C@](O)(Cn1cncn1)c1ccc(F)cc1F` had an MIC of 1 µg/mL (≈ 2.06 µM).

As for `C[C@@H](N1CCc2sc(-c3cccc(C#N)c3)cc2C1)[C@](O)(Cn1cncn1)c1ccc(F)cc1F`, the minimum inhibitory concentration (MIC) is 2 µg/mL (≈ 4.07 µM).

For the compound `C[C@@H](N1CCc2sc(-c3cccc(Cl)c3)cc2C1)[C@](O)(Cn1cncn1)c1ccc(F)cc1F`, the lowest concentration to inhibit growth (MIC) was 2 µg/mL (≈ 3.99 µM).

For `C[C@@H](N1CCc2sc(-c3cccc(C(F)(F)F)c3)cc2C1)[C@](O)(Cn1cncn1)c1ccc(F)cc1F`, the minimum inhibitory concentration (MIC) came to 1 µg/mL (≈ 1.87 µM).

`C[C@@H](N1CCc2sc(-c3cncnc3)cc2C1)[C@](O)(Cn1cncn1)c1ccc(F)cc1F` returned an MIC of 2 µg/mL (≈ 4.27 µM).

The test system of another assay is Aspergillus fumigatus. The assay can be described thus: Antimicrobial activity against Aspergillus fumigatus 7544 after 48 hrs by serial dilution method. Particulars: Aspergillus fumigatus, 7544, 48 h. The format is functional. Put shortly: as §1
As to `Cc1ccc(-c2cc3c(s2)CCN([C@H](C)[C@](O)(Cn2cncn2)c2ccc(F)cc2F)C3)cc1`, inhibition of growth (MIC) required 8 µg/mL (≈ 16.6 µM).

As for `C[C@@H](N1CCc2sc(-c3ccc(C#N)cc3)cc2C1)[C@](O)(Cn1cncn1)c1ccc(F)cc1F`, 64 µg/mL (≈ 130 µM) was the least that counted as inhibitory (MIC).

As for `Cc1cccc(-c2cc3c(s2)CCN([C@H](C)[C@](O)(Cn2cncn2)c2ccc(F)cc2F)C3)c1`, inhibition of growth (MIC) required 16 µg/mL (≈ 33.3 µM).

Consider `C[C@@H](N1CCc2sc(-c3cccc(F)c3)cc2C1)[C@](O)(Cn1cncn1)c1ccc(F)cc1F`, for which the MIC is 8 µg/mL (≈ 16.5 µM).

Compound `C[C@@H](N1CCc2sc(-c3cccc(C#N)c3)cc2C1)[C@](O)(Cn1cncn1)c1ccc(F)cc1F` showed an MIC of 64 µg/mL (≈ 130 µM).

`C[C@@H](N1CCc2sc(-c3cccc(Cl)c3)cc2C1)[C@](O)(Cn1cncn1)c1ccc(F)cc1F` came in with an MIC of over 64 µg/mL.

Take `C[C@@H](N1CCc2sc(-c3cccc(C(F)(F)F)c3)cc2C1)[C@](O)(Cn1cncn1)c1ccc(F)cc1F`: the MIC was 32 µg/mL (≈ 59.9 µM).

`C[C@@H](N1CCc2sc(-c3cncnc3)cc2C1)[C@](O)(Cn1cncn1)c1ccc(F)cc1F` had an MIC of over 32 µg/mL.

Another assay has as its system Cryptococcus neoformans. As to the kind of experiment: Antimicrobial activity against Cryptococcus neoformans 32609 after 72 hrs by serial dilution method. The format is functional. The note with it: Cryptococcus neoformans, 32609, 72 h. Put shortly:
as §1
Turning to `Cc1ccc(-c2cc3c(s2)CCN([C@H](C)[C@](O)(Cn2cncn2)c2ccc(F)cc2F)C3)cc1`, the MIC stood at 4 µg/mL (≈ 8.32 µM).

The compound `C[C@@H](N1CCc2sc(-c3ccc(C#N)cc3)cc2C1)[C@](O)(Cn1cncn1)c1ccc(F)cc1F` yielded an MIC of 4 µg/mL (≈ 8.14 µM).

As for `Cc1cccc(-c2cc3c(s2)CCN([C@H](C)[C@](O)(Cn2cncn2)c2ccc(F)cc2F)C3)c1`, the MIC amounted to 4 µg/mL (≈ 8.32 µM).

For the compound `C[C@@H](N1CCc2sc(-c3cccc(F)c3)cc2C1)[C@](O)(Cn1cncn1)c1ccc(F)cc1F`, the MIC came to 1 µg/mL (≈ 2.06 µM).

The compound `C[C@@H](N1CCc2sc(-c3cccc(C#N)c3)cc2C1)[C@](O)(Cn1cncn1)c1ccc(F)cc1F` showed an MIC of 2 µg/mL (≈ 4.07 µM).

`C[C@@H](N1CCc2sc(-c3cccc(Cl)c3)cc2C1)[C@](O)(Cn1cncn1)c1ccc(F)cc1F` showed an MIC of 4 µg/mL (≈ 7.98 µM).

In the case of `C[C@@H](N1CCc2sc(-c3cccc(C(F)(F)F)c3)cc2C1)[C@](O)(Cn1cncn1)c1ccc(F)cc1F`, it took 0.5 µg/mL (≈ 0.935 µM) to inhibit growth (MIC).

`C[C@@H](N1CCc2sc(-c3cncnc3)cc2C1)[C@](O)(Cn1cncn1)c1ccc(F)cc1F` yielded an MIC of 4 µg/mL (≈ 8.54 µM).

Another assay has as its system Nakaseomyces glabratus. The assay can be described thus: Antimicrobial activity against Candida glabrata 537 after 24 hrs by serial dilution method. It counts as functional. The note with it: Nakaseomyces glabratus, 537, 24 h. Put shortly:
as §1
On to `Cc1ccc(-c2cc3c(s2)CCN([C@H](C)[C@](O)(Cn2cncn2)c2ccc(F)cc2F)C3)cc1`, for which the MIC turned out to be 4 µg/mL (≈ 8.32 µM).

Compound `C[C@@H](N1CCc2sc(-c3ccc(C#N)cc3)cc2C1)[C@](O)(Cn1cncn1)c1ccc(F)cc1F` came in with an MIC of 8 µg/mL (≈ 16.3 µM).

Compound `Cc1cccc(-c2cc3c(s2)CCN([C@H](C)[C@](O)(Cn2cncn2)c2ccc(F)cc2F)C3)c1` showed an MIC of 4 µg/mL (≈ 8.32 µM).

Compound `C[C@@H](N1CCc2sc(-c3cccc(F)c3)cc2C1)[C@](O)(Cn1cncn1)c1ccc(F)cc1F` returned an MIC of 1 µg/mL (≈ 2.06 µM).

`C[C@@H](N1CCc2sc(-c3cccc(C#N)c3)cc2C1)[C@](O)(Cn1cncn1)c1ccc(F)cc1F` gave an MIC of 8 µg/mL (≈ 16.3 µM).

The compound `C[C@@H](N1CCc2sc(-c3cccc(Cl)c3)cc2C1)[C@](O)(Cn1cncn1)c1ccc(F)cc1F` came in with an MIC of 8 µg/mL (≈ 16 µM).

On to `C[C@@H](N1CCc2sc(-c3cccc(C(F)(F)F)c3)cc2C1)[C@](O)(Cn1cncn1)c1ccc(F)cc1F`, for which the minimum inhibitory concentration (MIC) was 1 µg/mL (≈ 1.87 µM).

With `C[C@@H](N1CCc2sc(-c3cncnc3)cc2C1)[C@](O)(Cn1cncn1)c1ccc(F)cc1F`, the MIC turned out to be 8 µg/mL (≈ 17.1 µM).

For the origin of these results see ChEMBL document CHEMBL3259614, “Design, synthesis, and structure-activity relationship studies of novel fused heterocycles-linked triazoles with good activity and water solubility” (J Med Chem, 2014).
